According to PMC8247328 (British Journal of Clinical Pharmacology, 2020):
Where a SMILES comes first, the peptide text is derived from it. [ ]: non-standard residue; d: D form.

Assays:
[1] = system: mitochondrial function in the visual cortex; assay: 31P-MRS of the visual cortex before, during and after visual stimulation; type: in vivo, human; details: Part 2; 25 mg s.c. once daily 28 d; n=11; day 27
Method in brief: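 At 3 T, a 6-cm 31P transmit/receive surface coil was placed over the visual cortex, positioned using a 10-mm water sphere on 1H images. Adiabatic pulse-acquire (TR 2 s, flip 90°) FIDs were collected for 4 min at rest (128 averages), 8 min during visual activation (256) and 8 min after (256). Time-domain fitting with prior knowledge gave PCr/ATP, Pi/PCr, Pi/ATP and pH. Scans ran on day −1 and 1.5 h post-dose on day 27; mixed-model ANCOVA used baseline as covariate.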

[2] = Plasma pharmacokinetics of SBT-020; type: in vivo, human
Method in brief: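 Dosing was subcutaneous once daily. In Part 1, 24-h plasma profiles were taken on day 1 and at steady state (day 7); Part 2 used steady-state troughs only. Plasma aliquots were spiked with 5% aqueous formic acid, and active-arm samples were assayed by validated LC-MS (LLOQ 2.5 ng/mL). Noncompartmental analysis set pre-Cmax values below LLOQ to zero and excluded post-Cmax ones.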

[3] = system: patients with early stage HD; assay: Motor assessments and UHDRS; type: in vivo, human; details: Part 2; 25 mg s.c. once daily 28 d
Method in brief: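 In Part 2 only, motor and neurocognitive tests were run at the start and 1.5 h after the final subcutaneous dose on day 28. Each parameter was analysed by mixed-model ANCOVA with treatment as fixed factor and baseline as covariate, with no multiplicity adjustment.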

SN4741 cells = details: cultured SN4741 cells exposed to MPTP; cited from earlier work
[4] = system: peripheral blood mononuclear cells (PBMCs); assay: Mitochondrial membrane potential of PBMCs; type: in vivo, human; details: for Mitochondrial membrane potential (Delta psi), contrast vs placebo (95% CI) / Percentage of dysfunctional PMBCs, contrast vs placebo (95% CI): ANCOVA; for Mitochondrial membrane potential (Delta psi), LS mean: PBMCs
Method in brief: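 Live PBMCs were stained with JC-1 and read by flow cytometry, FL-2 for healthy and FL-1 for dysfunctional mitochondria. A fraction of cells was treated with CCCP as uncoupled positive control, and ΔΨm was calculated from FL2/FL1 ratios ×100. Blood was drawn 1 h before dosing on day 1 and 1.5 h after the final dose on day 7 (Part 1), and 1.5 h post-dose on day 27 (Part 2). Analysis was mixed-model ANCOVA with baseline as covariate.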

[5] = Part 1, 5 mg s.c. once daily 7 d
[6] = Part 1, 5 mg s.c. once daily 7 d, n=6, day 7, 1.5 h post dose
[7] = Part 1, 15 mg s.c. once daily 7 d
[8] = Part 1, 25 mg s.c. once daily 7 d
[9] = Part 2, 25 mg s.c. once daily 28 d
[10] = Part 2, 25 mg s.c. once daily 28 d, n=11, day 27, 1.5 h post dose

N=C(N)NCCC[C@@H](NC(=O)[C@@H](N)Cc1ccccc1)C(=O)N[C@@H](Cc1ccccc1)C(=O)N[C@@H](CCCCN)C(N)=O [SBT‐020, H‐Phe‐D‐Arg‐Phe‐Lys‐NH2] (H-F[dR]FK-NH2)
PCr/ATP during visual stimulation (central 31P‐MRS), LS mean [1]: 0.8 | PCr/ATP during‐after visual stimulation (central 31P‐MRS), LS mean [1]: −0.05 | PCr/ATP during‐before visual stimulation (central 31P‐MRS), LS mean [1]: −0.03 | Pi/ATP after visual stimulation (central 31P‐MRS), LS mean [1]: 0.2 | Pi/ATP before visual stimulation (central 31P‐MRS), LS mean [1]: 0.2 | Pi/ATP during visual stimulation (central 31P‐MRS), LS mean [1]: 0.2 | Pi/ATP during‐after visual stimulation (central 31P‐MRS), LS mean [1]: −0.02 | Pi/ATP during‐before visual stimulation (central 31P‐MRS), LS mean [1]: −0.01 | Pi/PCr after visual stimulation (central 31P‐MRS), LS mean [1]: 0.2 | Pi/PCr before visual stimulation (central 31P‐MRS), LS mean [1]: 0.2 | Pi/PCr during visual stimulation (central 31P‐MRS), LS mean [1]: 0.2 | Pi/PCr during‐after visual stimulation (central 31P‐MRS), LS mean [1]: −0.005 | Pi/PCr during‐before visual stimulation (central 31P‐MRS), LS mean [1]: −0.006 | Exposure higher between day 1 and day 7 ([2]; Part 1, 25‐mg dose cohort): approximately 10% | Accumulation ([2]; Part 2, weekly trough samples, 28 days of daily 25 mg s.c.): did not accumulate | Median percentage of extrapolated AUC ([2]; Part 1 day 7, 15‐mg cohort): less than 2% | Apparent elimination half‐life ([2]; Part 1 day 7, 15‐mg cohort, mean): 3.94 h | Median percentage of extrapolated AUC ([2]; Part 1 day 7, 25‐mg cohort): less than 2% | Tmax ([2]; human, plasma, sc): ~1 h | Dose proportionality of exposure ([2]; once daily subcutaneous administration): dose‐proportional exposure | Effect on motor function [3]: no effect | Cell viability and apoptosis (SN4741 cells): improved cell viability and reduced apoptosis | Mitochondrial membrane potential (Delta psi), contrast vs placebo (95% CI) [4, 5]: 263.528 (−1151.3, 1678.31) P = .7001 | Percentage of dysfunctional PMBCs, contrast vs placebo (95% CI) [4, 5]: −1.980 (−3.819, −0.141) P = .0363% | Percentage of dysfunctional PMBCs, LS mean [4, 6]: 3.82% | Mitochondrial membrane potential (Delta psi), LS mean [4, 6]: 3162.27 | Mitochondrial membrane potential (Delta psi), contrast vs placebo (95% CI) [4, 7]: −16.375 (−1411.2, 1378.48) P = .9806 | Percentage of dysfunctional PMBCs, contrast vs placebo (95% CI) [4, 7]: −3.002 (−4.980, −1.025) P = .0051% | Percentage of dysfunctional PMBCs, LS mean ([4]; Part 1, 15 mg s.c. once daily 7 d, n=6, day 7, 1.5 h post dose): 2.80% | Mitochondrial membrane potential (Delta psi), contrast vs placebo (95% CI) [4, 8]: 1513.21 (114.067, 2912.36) P = .0356 | Percentage of dysfunctional PMBCs, contrast vs placebo (95% CI) [4, 8]: −2.052 (−3.894, −0.210) P = .0310% | Percentage of dysfunctional PMBCs, LS mean ([4]; Part 1, 25 mg s.c. once daily 7 d, n=6, day 7, 1.5 h post dose): 3.75% | Mean percentage of dysfunctional PBMCs after 7 days of treatment ([4]; Part 1, 5‐mg cohort, baseline mean 3.2): 3.4% | Mean ∆Ψm after 7 days of treatment ([4]; Part 1, 5‐mg cohort, baseline mean 2956): 2948 | Mean percentage of dysfunctional PBMCs after 7 days of treatment ([4]; Part 1, 15‐mg cohort, baseline mean 4.3): 3.8% | Mean ∆Ψm after 7 days of treatment ([4]; Part 1, 15‐mg cohort, baseline mean 3,316): 3,282 | Mean percentage of dysfunctional PBMCs after 7 days of treatment ([4]; Part 1, 25‐mg cohort, baseline mean 3.2): 3.4% | Mean ∆Ψm after 7 days of treatment ([4]; Part 1, 25‐mg cohort, baseline mean 3715): 5279 | Mitochondrial membrane potential (Delta psi), contrast vs placebo (95% CI) [4, 9]: 1065.4 (−495.2, 2626.0) P = .17 | Percentage of dysfunctional PMBCs, contrast vs placebo (95% CI) [4, 9]: −0.75 (−3.93, 2.42) P = .62% | Percentage of dysfunctional PMBCs, LS mean [4, 10]: 4.08% | Mitochondrial membrane potential (Delta psi), LS mean [4, 10]: 4090.47 | Mean percentage of dysfunctional PBMCs after 28 days of treatment ([4]; Part 2, active group 25 mg, baseline mean 4.6): 4.2% | Mean ∆Ψm after 28 days of treatment ([4]; Part 2, active group 25 mg, baseline mean 3770): 4124
